Experimental data from ChEMBL document CHEMBL5154785, “Hypothesis-Driven, Structure-Based Design in Photopharmacology: The Case of eDHFR Inhibitors” (J Med Chem, 2022).
Values after ≈ are worked out from the molar mass of the structure shown. Active and inactive are the calls of the source. The rule behind the calls is not given here.

Key:
Escherichia coli [1] = test: Antibacterial activity against Escherichia coli CS1562 assessed as reduction in bacterial growth at 20 uM irradiated with 355 nm light measured after 24 hrs by plate reader method; assay type: functional, organism-based
Outline: (§1)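 E. coli CS1562 grown overnight at 37 °C in LB with tetracycline (10 μg/mL), then diluted to 0.002 OD600. Compound serial dilutions made in DMSO and diluted 25-fold in LB. Irradiated set exposed to 355 nm for 30 min before adding cells; dark set not irradiated. Triplicates grown overnight at 37 °C with OD600 read every 10 min, background-corrected to t=0.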

Escherichia coli [2] = test: Antibacterial activity against Escherichia coli CS1562 assessed as reduction in bacterial growth at 20 uM measured after 24 hrs under dark condition by plate reader method; assay type: functional, organism-based; outline: as §1
Escherichia coli [3] = test: Antibacterial activity against Escherichia coli CS1562 assessed as reduction in bacterial growth under dark condition measured after 24 hrs by plate reader method; assay type: functional; outline: as §1
Escherichia coli [4] = test: Antibacterial activity against Escherichia coli CS1562 assessed as reduction in bacterial growth irradiated with 355 nm light measured after 24 hrs by plate reader method; assay type: functional; conditions: CS1562, light or radiation study; outline: as §1
[5] = Inhibition of Escherichia coli DHFR irradiated with 390 nm light preincubated with NADPH for 3 mins followed by compound addition for 7 mins by colorimetric assay
Outline: (§2)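 In-house E. coli DHFR expressed in BL21(DE3) and Ni-NTA purified. Enzyme (~20 ng) preincubated with 60 μM NADPH, then with inhibitor at 10^-5 to 10^-12 M final, 1% DMSO. Dark samples heat-adapted to the trans isomer; irradiated samples brought to PSS at 100 μM for 15–45 min. Reaction started with 15 μM dihydrofolate, A340 followed every 5 s for 300 s at 25 °C. Triplicates; activity taken relative to a DMSO control; IC50 from nonlinear regression.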

[6] = Inhibition of Escherichia coli DHFR preincubated with NADPH for 3 mins followed by compound addition for 7 mins under dark condition by colorimetric assay; outline: as §2
[7] = Half life of compound; assay type: physicochemical
Outline: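 Metastable-isomer thermal relaxation tracked as recovery of the π–π* band under stirring, at 25 °C in DMSO or eDHFR assay buffer, or at 37 °C in 10 mM Tris-HCl pH 7.0. Fitted to a first-order exponential.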

MIC (Escherichia coli [3]) [µM]	MIC (Escherichia coli [4]) [µM]	IC50 [5] [µM]	IC50 [6] [µM]	SMILES	also measured
–	–	> 10	> 10	Nc1ncc(/N=N/c2ccccc2)c(N)n1	half-life [7]: 10 s
–	–	> 10	> 10	Nc1ncc(C#Cc2ccc(/N=N/c3ccccc3)cc2)c(N)n1	–
–	–	> 10	> 10	Nc1ncc(-c2ccc(/N=N/c3ccccc3)cc2)c(N)n1	–

The remaining lines, values behind:

SMILES	MIC (Escherichia coli [3]) [µM]	MIC (Escherichia coli [4]) [µM]	IC50 [5] [µM]	IC50 [6] [µM]	also measured
COC(C)(C#Cc1cnc(N)nc1N)c1ccc(/N=N/c2cccc(C(=O)O)c2)cc1 (stereo not given)	–	–	–	–	Activity (Escherichia coli [1]): Active; Activity (Escherichia coli [2]): Active
COc1cc(Cc2cnc(N)nc2N)cc(OC)c1OCc1cc(Cl)c(/N=N/c2c(Cl)cccc2Cl)c(Cl)c1	> 80	10 (≈ 6.08 µg/mL)	–	–	–
COc1ccc(/N=N/c2ccc(COc3c(OC)cc(Cc4cnc(N)nc4N)cc3OC)cc2)cc1	20 (≈ 10 µg/mL)	10 (≈ 5.01 µg/mL)	–	–	–
COc1cc(Cc2cnc(N)nc2N)cc(OC)c1OCc1cc(F)c(/N=N/c2c(F)cccc2F)c(F)c1	10 (≈ 5.42 µg/mL)	5 (≈ 2.71 µg/mL)	–	–	–
